Test results taken from ChEMBL document CHEMBL4152239, “Design, synthesis and structure-activity relationship studies of GPR40 agonists containing amide linker” (Eur J Med Chem, 2018).
pEC50: −log10 of the molar value. Active and inactive are the calls of the source. The calls are words filed in the database; no cut-off is given here.

Columns and labels:
[1] = molecular target: Free fatty acid receptor 1 (Homo sapiens, UniProt O14842); assay: Agonist activity at human GPR40 expressed in HEK293 cells assessed as increase in calcium mobilization by Fluo-8 dye based fluorescence assay; assay type: functional, cell-based
Chain of Free fatty acid receptor 1 (Homo sapiens, UniProt O14842) (O14842 whole entry): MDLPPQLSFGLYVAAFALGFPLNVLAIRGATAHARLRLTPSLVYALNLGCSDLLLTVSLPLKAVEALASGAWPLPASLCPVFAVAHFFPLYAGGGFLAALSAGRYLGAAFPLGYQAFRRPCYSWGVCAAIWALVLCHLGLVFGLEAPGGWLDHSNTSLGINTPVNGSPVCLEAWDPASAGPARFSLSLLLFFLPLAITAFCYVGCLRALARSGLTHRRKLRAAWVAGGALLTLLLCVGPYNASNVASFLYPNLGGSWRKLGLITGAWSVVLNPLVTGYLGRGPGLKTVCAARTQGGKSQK

[2] = Half life in human liver microsomes at 0.1 mM in presence of NADPH by LC-MS analysis; assay type: ADME, microsome
[3] = Half life in mouse liver microsomes at 0.1 mM in presence of NADPH by LC-MS analysis; assay type: ADME, microsome
[4] = Apparent permeability across apical to basolateral side in human Caco2 cells by LC-MS analysis; assay type: ADME, cell-based; settings: caco-2
[5] = Efflux ratio of permeability from […] in human Caco2 cells by LC-MS analysis; assay type: ADME, cell-based; settings: caco-2
[6] = molecular target: Free fatty acid receptor 1 (Rattus norvegicus, UniProt Q8K3T4); assay: Agonist activity at rat GPR40; assay type: functional
Chain of Free fatty acid receptor 1 (Rattus norvegicus, UniProt Q8K3T4) (Q8K3T4 whole entry): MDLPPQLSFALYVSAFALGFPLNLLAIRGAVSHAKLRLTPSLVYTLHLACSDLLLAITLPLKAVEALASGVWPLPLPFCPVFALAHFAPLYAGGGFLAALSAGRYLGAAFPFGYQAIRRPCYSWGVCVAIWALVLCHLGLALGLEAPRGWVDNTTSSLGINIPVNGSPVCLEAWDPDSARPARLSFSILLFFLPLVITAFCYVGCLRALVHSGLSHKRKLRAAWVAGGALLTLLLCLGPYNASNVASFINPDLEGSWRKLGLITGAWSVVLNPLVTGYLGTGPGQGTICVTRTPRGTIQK

[7] = molecular target: Free fatty acid receptor 1 (Mus musculus, UniProt Q76JU9); assay: Agonist activity at mouse GPR40; assay type: functional
Chain of Free fatty acid receptor 1 (Mus musculus, UniProt Q76JU9) (Q76JU9 whole entry): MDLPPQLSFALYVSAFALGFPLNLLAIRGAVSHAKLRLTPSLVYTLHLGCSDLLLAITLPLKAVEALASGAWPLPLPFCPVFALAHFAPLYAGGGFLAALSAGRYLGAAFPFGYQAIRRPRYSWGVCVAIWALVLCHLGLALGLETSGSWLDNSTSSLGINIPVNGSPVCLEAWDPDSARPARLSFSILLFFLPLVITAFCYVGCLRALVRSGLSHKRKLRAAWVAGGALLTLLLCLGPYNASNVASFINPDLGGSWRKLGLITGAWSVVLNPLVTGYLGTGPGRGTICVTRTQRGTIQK

[8] = AUC (0 to 8 hrs) in ICR mouse at 30 mg/kg, po by LC-MS analysis; assay type: ADME, organism-based; parameters: dose 30 mg/kg, time < 8 hr, route oral; settings: in vivo
How it was run: (§1)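 Male ICR mice, single oral dose of 30mg/kg, n = 3 per compound; vehicle 0.1% Tween-80 in 1% hydropropylcellulose sodium. Plasma sampled over time to derive pharmacokinetic parameters.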

[9] = Half life in ICR mouse at 30 mg/kg, po by LC-MS analysis; assay type: ADME, organism-based; settings: in vivo; how it was run: as §1
[10] = Tmax in ICR mouse at 30 mg/kg, po by LC-MS analysis; assay type: ADME, organism-based; settings: in vivo; how it was run: as §1
[11] = Cmax in ICR mouse at 30 mg/kg, po by LC-MS analysis; assay type: ADME, organism-based; parameters: dose 30 mg/kg, route oral; settings: in vivo; how it was run: as §1
[12] = Ratio of drug uptake in ICR mouse brain to plasma at 30 mg/kg, po measured at 1 hr by LC-MS analysis; assay type: ADME, organism-based; settings: read-out: BPR
How it was run: (§2)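 Male ICR mice received 30mg/kg orally, n = 3. Mice were sacrificed at 0.75 h or 1 h depending on compound. Total drug in brain or liver was divided by plasma drug to give the distribution ratio.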

[13] = Ratio of drug uptake in ICR mouse liver to plasma at 30 mg/kg, po measured at 1 hr by LC-MS analysis; assay type: ADME, organism-based; how it was run: as §2
Mus musculus = assay: Antidiabetic activity in ICR mouse assessed as reduction in blood glucose AUC (0 to 120 mins) at 100 mg/kg, po dosed 30 minutes prior to glucose challenge by OGTT; assay type: functional, organism-based
How it was run: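 ICR mice (n=8) received compound orally before an oral glucose load of 2.5 g/kg. […] Comparison was against vehicle control by Student's t-test.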

[14] = Ratio of drug uptake in ICR mouse brain to plasma at 30 mg/kg, po measured at 0.75 hrs by LC-MS analysis; assay type: ADME, organism-based; settings: read-out: BPR
How it was run: (§3)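 Male ICR mice (n = 3) were dosed orally at 30 mg/kg and sacrificed at a set time point. The time point depended on the compound: 0.75 h for some and 1 h for others. Total drug in brain and liver was expressed as a ratio to total plasma drug (brain-to-plasma and liver-to-plasma distribution ratios).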

[15] = Ratio of drug uptake in ICR mouse liver to plasma at 30 mg/kg, po measured at 0.75 hrs by LC-MS analysis; assay type: ADME, organism-based; how it was run: as §3
[16] = Ratio of drug uptake in rat brain to plasma; assay type: ADME; settings: read-out: BPR

SMILES: CC#CC(CC(=O)O)c1ccc(OCc2ccc(C(=O)N3CCN(c4ccccc4F)CC3)s2)cc1 (stereo not drawn)
- pEC50 [1]: 6.95

SMILES: CC#C[C@@H](CC(=O)O)c1ccc(OCc2ccc(C(=O)N[C@@H]3CCCc4ccccc43)cc2)cc1
- pEC50 [1]: 7.70
- half-life at 100 µM [2]: 387 min
- half-life at 100 µM [3]: 74 min
- Papp A→B [4]: 188 nm/s
- Ratio [5]: 0.9
- pEC50 [6]: 7.85
- pEC50 [7]: 7.64
- AUC(0-t) at 8 h [8]: 80 µg·h/mL
- half-life [9]: 318 min
- Tmax [10]: 72 min
- Cmax [11]: 15.5 µg/mL
- Kp at 1 h [12]: 0.011
- Kp at 1 h [13]: 0.3
- Activity (Mus musculus): Active

SMILES: CC#CC(CC(=O)O)c1ccc(OCc2ccc(C(=O)N3CCN(c4ccc([N+](=O)[O-])cc4)CC3)s2)cc1 (stereo not drawn)
- pEC50 [1]: 6.64

SMILES: CC#C[C@@H](CC(=O)O)c1ccc(OCc2ccc(CN3CCC4(C=Cc5ccccc54)CC3)cc2)cc1 [LY2881835]
- pEC50 [1]: 6.87
- half-life at 100 µM [2]: 18 min
- half-life at 100 µM [3]: 2 min
- Papp A→B [4]: 150 nm/s
- Ratio [5]: 0.4
- AUC(0-t) at 8 h [8]: 5.15 µg·h/mL
- half-life [9]: 78 min
- Tmax [10]: 42 min
- Cmax [11]: 2.85 µg/mL
- Kp at 0.75 h [14]: 0.14
- Kp at 0.75 h [15]: 2.5

SMILES: CC#CC(CC(=O)O)c1ccc(OCc2cnc(C(=O)N3CCc4ccccc4C3)s2)cc1 (stereo not drawn)
- pEC50 [1]: 6.27

SMILES: CC#CC(CC(=O)O)c1ccc(OCc2ccc(C(=O)N3CCN(c4cccc([N+](=O)[O-])c4)CC3)s2)cc1 (stereo not drawn)
- pEC50 [1]: 6.73

SMILES: Cc1nc(-c2ccc(C(F)(F)F)cc2)sc1COc1ccc([C@H](CC(=O)O)c2ccon2)cc1
- Kp [16]: 0.02

SMILES: CC#CC(CC(=O)O)c1ccc(OCc2ccc(C(=O)N3CCN(c4ccccn4)CC3)s2)cc1 (stereo not drawn)
- pEC50 [1]: 6.86

SMILES: CC#CC(CC(=O)O)c1ccc(OCc2ccc(C(=O)N3CCN(c4ccc(C(C)(C)C)cc4)CC3)s2)cc1 (stereo not drawn)
- pEC50 [1]: 6.38

SMILES: CC#CC(CC(=O)O)c1ccc(OCc2ccc(C(=O)N3CCN(c4cccc(F)c4)CC3)s2)cc1 (stereo not drawn)
- pEC50 [1]: 7.01

SMILES: CC#CC(CC(=O)O)c1ccc(OCc2ccc(C(=O)N3CCN(c4ccccc4[N+](=O)[O-])CC3)s2)cc1 (stereo not drawn)
- pEC50 [1]: 7.03

SMILES: CC#C[C@@H](CC(=O)O)c1ccc(OCc2ccc(C(=O)N[C@H]3CCCc4ccccc43)cc2)cc1
- pEC50 [1]: 7.41
- half-life at 100 µM [2]: 214 min
- half-life at 100 µM [3]: 27 min
- Papp A→B [4]: 152 nm/s
- Ratio [5]: 1.2
- pEC50 [6]: 7.55
- pEC50 [7]: 7.38
- AUC(0-t) at 8 h [8]: 3.76 µg·h/mL
- half-life [9]: 180 min
- Tmax [10]: 15 min
- Cmax [11]: 3.77 µg/mL
- Kp at 0.75 h [14]: 0.006
- Kp at 0.75 h [15]: 0.9

SMILES: CC#CC(CC(=O)O)c1ccc(OCc2ccc(C(=O)N3CCc4ccccc4C3)s2)cc1 (stereo not drawn)
- pEC50 [1]: 7.24

SMILES: O=C(O)CC(c1ccc(OCc2ccc(C(=O)N3CCN(c4ccc(F)cc4)CC3)s2)cc1)C1CC1 (stereo not drawn)
- pEC50 [1]: < 5.78

SMILES: CC#CC(CC(=O)O)c1ccc(OCc2ccc(C(=O)N3CCc4ccccc4C3)cc2)cc1 (stereo not drawn)
- pEC50 [1]: 6.97

SMILES: CC#CC(CC(=O)O)c1ccc(OCc2ccc(C(=O)N3CCN(c4ccccc4)CC3)s2)cc1 (stereo not drawn)
- pEC50 [1]: 7.14
- half-life at 100 µM [2]: 105 min
- half-life at 100 µM [3]: 55 min

SMILES: CC#CC(CC(=O)O)c1ccc(OCc2ccc(C(=O)NC3CCCc4ccccc43)cc2)cc1 (stereo not drawn)
- pEC50 [1]: 7.38

SMILES: CC#CC(CC(=O)O)c1ccc(OCc2ccc(C(=O)N3CCN(c4ccc(F)cc4)CC3)s2)cc1 (stereo not drawn)
- pEC50 [1]: 7.27

SMILES: CC#CC(CC(=O)O)c1ccc(OCc2ccc(C(=O)N3CCN(Cc4ccccc4)CC3)s2)cc1 (stereo not drawn)
- pEC50 [1]: 6.81

SMILES: CC#CC(CC(=O)O)c1ccc(OCc2ccc(C(=O)N3CCc4ccccc4C3)o2)cc1 (stereo not drawn)
- pEC50 [1]: 7.30

SMILES: CC#CC(CC(=O)O)c1ccc(OCc2ccc(C(=O)NC3CCCc4ccccc43)o2)cc1 (stereo not drawn)
- pEC50 [1]: 6.88

SMILES: CC#CC(CC(=O)O)c1ccc(OCc2ccc(C(=O)N3CCN(c4ccc(Cl)cc4)CC3)s2)cc1 (stereo not drawn)
- pEC50 [1]: 6.88

SMILES: CC#CC(CC(=O)O)c1ccc(OCc2ccc(C(=O)N3CCN(c4cccnc4)CC3)s2)cc1 (stereo not drawn)
- pEC50 [1]: 5.94

SMILES: CC#CC(CC(=O)O)c1ccc(OCc2ccc(C(=O)N3CCC4(C=Cc5ccccc54)CC3)cc2)cc1 (stereo not drawn)
- pEC50 [1]: 6.75
- half-life at 100 µM [2]: 9 min
- half-life at 100 µM [3]: 6 min
- Papp A→B [4]: 109 nm/s
- Ratio [5]: 0.3

SMILES: CC#CC(CC(=O)O)c1ccc(OCc2ccc(C(=O)N3CCN(C)CC3)s2)cc1 (stereo not drawn)
- pEC50 [1]: < 5.30

SMILES: CC#CC(CC(=O)O)c1ccc(OCc2ccc(C(=O)N3CCN(C4CCCCC4)CC3)s2)cc1 (stereo not drawn)
- pEC50 [1]: 6.09

SMILES: CC#CC(CC(=O)O)c1ccc(OCc2ccc(C(=O)N3CCC4(C=Cc5ccccc54)CC3)s2)cc1 (stereo not drawn)
- pEC50 [1]: 6.76
- half-life at 100 µM [2]: 25 min
- half-life at 100 µM [3]: 7 min
- Papp A→B [4]: 193 nm/s
- Ratio [5]: 0.3

SMILES: CC#CC(CC(=O)O)c1ccc(OCc2ccc(C(=O)N3CCN(c4ccc(F)cc4)CC3)cc2)cc1 (stereo not drawn)
- pEC50 [1]: 6.94

SMILES: CC#CC(CC(=O)O)c1ccc(OCc2ccc(C(=O)N3CCN(c4ccc(C)cc4)CC3)s2)cc1 (stereo not drawn)
- pEC50 [1]: 6.68

SMILES: CC#CC(CC(=O)O)c1ccc(OCc2ccc(C(=O)N3CCN(c4ccncc4)CC3)s2)cc1 (stereo not drawn)
- pEC50 [1]: < 5.30

SMILES: CC#C[C@@H](CC(=O)O)c1ccc(OCc2ccc(C(=O)N3CCN(c4ccc(F)cc4)CC3)s2)cc1
- pEC50 [1]: 7.33
- half-life at 100 µM [2]: 64 min
- half-life at 100 µM [3]: 120 min
- Papp A→B [4]: 206 nm/s
- Ratio [5]: 0.8
- pEC50 [6]: 7.60
- pEC50 [7]: 7.51
- AUC(0-t) at 8 h [8]: 28.4 µg·h/mL
- half-life [9]: 228 min
- Tmax [10]: 48 min
- Cmax [11]: 13.3 µg/mL
- Kp at 1 h [12]: 0.018
- Kp at 1 h [13]: 15.1

SMILES: CC#CC(CC(=O)O)c1ccc(OCc2cnc(C(=O)N3CCN(c4ccc(F)cc4)CC3)s2)cc1 (stereo not drawn)
- pEC50 [1]: 6.69

SMILES: CC#CC(CC(=O)O)c1ccc(OCc2ccc(C(=O)N3CCN(c4ccc(OC)cc4)CC3)s2)cc1 (stereo not drawn)
- pEC50 [1]: 6.54

SMILES: CC#CC(CC(=O)O)c1ccc(OCc2ccc(C(=O)N3CCCc4ccccc43)s2)cc1 (stereo not drawn)
- pEC50 [1]: 7.10

SMILES: O=C(O)CC1COc2cc(OCc3ccc(C(=O)N4CCN(c5ccc(F)cc5)CC4)s3)ccc21 (stereo not drawn)
- pEC50 [1]: < 5.78

SMILES: CC#CC(CC(=O)O)c1ccc(OCc2ccc(C(=O)NC3CCCc4ccccc43)s2)cc1 (stereo not drawn)
- pEC50 [1]: 6.96

SMILES: Cc1cc(Cl)ccc1-c1cccc(COc2ccc([C@H](CC(=O)O)c3nccn3C)cc2)c1
- Kp [16]: 0.04

SMILES: CC#CC(CC(=O)O)c1ccc(OCc2ccc(C(=O)N3CCN(c4ccc(F)cc4)CC3)o2)cc1 (stereo not drawn)
- pEC50 [1]: 6.51

SMILES: CC#C[C@H](CC(=O)O)c1ccc(OCc2ccc(C(=O)N3CCN(c4ccc(F)cc4)CC3)s2)cc1
- pEC50 [1]: < 5.30

SMILES: CC#CC(CC(=O)O)c1ccc(OCc2cnc(C(=O)NC3CCCc4ccccc43)s2)cc1 (stereo not drawn)
- pEC50 [1]: 6.84

SMILES: O=C(O)CCc1ccc(OCc2ccc(C(=O)N3CCN(c4ccc(F)cc4)CC3)s2)cc1
- pEC50 [1]: 6.21
